Legend:
[1] = Displacement of [3H]strychnine from strychnine-sensitive glycine receptor in rat spinal cord
[2] = biological target: GABA-A receptor; anion channel; assay: Displacement of [3H]muscimol from GABA-A receptor in Sprague-Dawley rat spinal cord; type: protein-complex assay
Summary of the method: (§1)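 Synaptic membranes from adult rat tissue (cerebral cortex or spinal cord–brainstem) incubated with 5 nM [3H]muscimol plus increasing competitor concentrations in 50 mM Tris-citrate, pH 7.1, 30 min at 4 °C. Bound ligand separated by rapid filtration through glass fiber filters, three washes with ice-cold buffer, scintillation counting. Nonspecific binding defined with 200 µM unlabeled GABA. Mean of three experiments in triplicate.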

[3] = biological target: GABA-A receptor; anion channel; assay: Displacement of [3H]muscimol from GABA-A receptor in Sprague-Dawley rat cerebral cortex; type: tissue-based; summary of the method: as §1

| IC50 [1] [µM] | IC50 [2] [µM] | IC50 [3] [µM] | SMILES |
| --- | --- | --- | --- |
| 8.6 | 10.5 | 17.7 | COc1c(NC2OC[C@@H](O)[C@@H](O)[C@@H]2O)cc2c(c1OC)-c1ccc(SC)c(=O)cc1[C@@H](NC(C)=O)CC2 (some centres undefined) |
| 1.5 | 1.9 | 3.4 | COc1c(O[C@@H]2O[C@H](CO)[C@@H](O)[C@H](O)[C@H]2O)cc2c(c1OC)-c1ccc(SC)c(=O)cc1[C@@H](NC(C)=O)CC2 [THIOCOLCHICOSIDE] |
| 4.2 | 5.9 | 10.5 | COc1c(N[C@@H]2O[C@@H](C)[C@@H](O)[C@@H](O)[C@@H]2O)cc2c(c1OC)-c1ccc(SC)c(=O)cc1[C@@H](NC(C)=O)CC2 |
| 39.9 | 1.9 | 5.4 | COc1c(N)cc2c(c1OC)-c1ccc(SC)c(=O)cc1[C@@H](NC(C)=O)CC2 |
| 10.6 | 11.3 | 18 | COc1c(NC2O[C@H](CO)[C@@H](O)[C@H](O)[C@H]2O)cc2c(c1OC)-c1ccc(SC)c(=O)cc1[C@@H](NC(C)=O)CC2 (some centres undefined) |
| 3.3 | 3.3 | 7 | COc1c(NC2OC[C@@H](O)[C@H](O)[C@H]2O)cc2c(c1OC)-c1ccc(SC)c(=O)cc1[C@@H](NC(C)=O)CC2 (some centres undefined) |
| 15.8 | – | – | NCC(=O)O [GLYCINE] |
| 13.1 | 11.3 | > 100 | COc1c(N[C@@H]2O[C@H](CO)[C@@H](O)[C@H](O)[C@@H]2O)cc2c(c1OC)-c1ccc(SC)c(=O)cc1[C@@H](NC(C)=O)CC2 |
| 4.6 | 3.8 | > 100 | COc1c(N[C@H]2O[C@@H](C)[C@H](O)[C@@H](O)[C@H]2O)cc2c(c1OC)-c1ccc(SC)c(=O)cc1[C@@H](NC(C)=O)CC2 |
| 4.1 | 4 | 9.7 | COc1c(NC2OC[C@@H](O)[C@H](O)[C@@H]2O)cc2c(c1OC)-c1ccc(SC)c(=O)cc1[C@@H](NC(C)=O)CC2 (some centres undefined) |

| SMILES | IC50 [1] [µM] | IC50 [2] [µM] | IC50 [3] [µM] |
| --- | --- | --- | --- |
| O=C1C[C@@H]2OCC=C3CN4CC[C@]56c7ccccc7N1[C@H]5[C@H]2[C@H]3C[C@H]46 [STRYCHNINE] | 0.014 | – | – |

Source: ChEMBL document CHEMBL1146873, “3-demethoxy-3-glycosylaminothiocolchicines: Synthesis of a new class of putative muscle relaxant compounds” (J Med Chem, 2006)
